# LMPTP inh: LMPTP (human) inhibition | P24666 | AID 651560 | 360,000 compounds, 0.22% hits | recombinant LMPTP-A, OMFP fluorogenic substrate, fluorescence intensity | inhibition, % at 20 µM;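 active means compounds that cut the enzyme signal by at least half of the control window in the single-dose screen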;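 further: plate controls were DMSO wells with enzyme plus substrate for no effect and substrate without enzyme for full effect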
# Target sequence (P24666 whole entry, looked up): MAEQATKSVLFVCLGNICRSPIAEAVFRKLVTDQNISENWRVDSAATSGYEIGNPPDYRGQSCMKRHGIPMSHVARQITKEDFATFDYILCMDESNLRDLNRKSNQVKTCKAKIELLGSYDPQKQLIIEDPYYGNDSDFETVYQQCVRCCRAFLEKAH
#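 Test system – LMPTP-A phosphatase enzyme · Quantity – 0.625 nM LMPTP-A final · Reagent – OMFP substrate, 400 µM final · Dosing – one test concentration per compound, 20 µM, with 3% DMSO overall · Timing – 50 min enzyme reaction at room temperature, protected from light · Detection – fluorescence intensity · Controls – substrate-only low control, DMSO enzyme-plus-substrate high control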
# DNMT1 inh: inhibitors of human DNMT1; inhibition (reported as % activation of signal), % at 10 µM; 360,000 compounds, 0.83% hits; DNMT1 molecular beacon, Hinp1I cleavage, fluorescence; P26358; in the data active means inhibition above about 50%
# Scp1 inh: blocks human Scp-1 phosphatase activity; Q9GZU7; Recombinant Scp1, phosphopeptide, malachite green phosphate absorbance; inhibition, % at 20 µM; 340,000 compounds, 0.88% hits; AID 493091;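 active means inhibition above about 50% at 20 µM, limit read from the data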;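 further: plate controls were DMSO wells with enzyme for no effect and wells lacking enzyme for full effect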
# Target sequence (Q9GZU7 76-261 limits assumed): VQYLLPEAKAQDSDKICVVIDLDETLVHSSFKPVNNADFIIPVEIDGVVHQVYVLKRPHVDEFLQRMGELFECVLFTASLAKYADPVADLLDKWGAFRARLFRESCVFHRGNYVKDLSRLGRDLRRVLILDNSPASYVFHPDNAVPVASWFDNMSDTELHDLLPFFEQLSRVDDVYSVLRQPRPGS
#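 Test system: SCP-1 phosphatase catalytic domain, residues 76-261 | Compound dosing: One concentration, 20 µM, with 1.0% DMSO | Schedule: 45 min room-temperature reaction, 5 min colour, 30 min stabiliser | Detection: Absorbance at 630 nm | Read-out basis: % inhibition of SCP-1 phosphate liberation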
# SUMO1-SIM PPI: SUMO1-SIM interaction modulation | P63165 | inhibition, % at 20 µM | SUMO1 binding to a labelled peptide, TR-FRET, 1 h | 360,000 compounds, 0.33% hits; in the data active means inhibition above about 37%
# STEP inh: blocks human striatal-enriched tyrosine phosphatase; 360,000 compounds, 0.25% hits; AID 588621; P54829; recombinant STEP, OMFP fluorogenic substrate, fluorescence; inhibition, % at 20 µM;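 active means inhibition at 20 µM, scaled per plate between control wells, above about 37%, limit read from the data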;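 further: 0% = DMSO with enzyme and substrate and 100% = substrate only without enzyme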
#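 Measure: Control-normalized % inhibition with plate pattern correction | Test system: STEP phosphatase, cell-free reaction | Medium: pH 6.0 Bis-Tris with DTT and Tween 20 | Technique: Fluorescence, 480/540 nm | Times: Reaction 20 min, ambient temperature | Doses: Single compound dose of 20 µM, 1% DMSO final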
# Rpn11 block: Rpn11 (human) deubiquitinase inhibition | human 26S proteasome, Ub4-pepOG fluorescence polarization; 20S core pre-blocked with epoxomicin | 360,000 compounds, 0.59% hits | inhibition, % at 20 µM | AID 588493;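 active means inhibition at 20 µM, scaled to each plate's controls, above about 33%, limit read from the data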
# Target sequence (O00487 whole entry, looked up): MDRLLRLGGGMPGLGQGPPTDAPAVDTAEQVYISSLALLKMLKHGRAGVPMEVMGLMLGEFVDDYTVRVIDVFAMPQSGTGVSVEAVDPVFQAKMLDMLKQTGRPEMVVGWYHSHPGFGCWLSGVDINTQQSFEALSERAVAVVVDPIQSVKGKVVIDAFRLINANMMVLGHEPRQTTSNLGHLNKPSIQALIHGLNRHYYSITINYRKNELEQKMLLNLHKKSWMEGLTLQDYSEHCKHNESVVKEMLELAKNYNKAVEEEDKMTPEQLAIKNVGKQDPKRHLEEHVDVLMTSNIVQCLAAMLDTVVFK
# Scp-1 conf: Scp-1 (human) inhibition, single-dose confirmed | AID 540281 | recombinant SCP-1 catalytic domain, phosphate release, malachite green absorbance | shares compounds with Scp1 inh | 2,500 compounds, 61% hits | inhibition, % at 20 µM;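 further: plate controls were DMSO with enzyme for no effect and buffer wells lacking enzyme for full effect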
# Scp-1 MG ctr: counter-screen for Scp-1 inhibitors: colorimetric interference | shares compounds with Scp1 inh | Colorimetric interference counterscreen, malachite green absorbance 630 nm | apparent inhibition (interference), % at 20 µM | 2,500 tested, under 10 active | AID 540313;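 further: compounds added after enzyme reaction finished so only phosphate colour detection is probed; plate controls were DMSO wells with completed Scp-1 reaction for no effect and substrate wells lacking enzyme for full effect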
# Scp-1 Tm shift: Scp-1 (human) binding by thermal shift | shares compounds with Scp1 inh | Recombinant SCP1, Sypro Orange thermal shift Tm | thermal shift relative to vanadate control, % at 40 µM | 1,500 compounds, 25% hits | AID 540329;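 active means substances whose mean melting-temperature shift, as a percentage of the reference inhibitor's shift, reaches about 5.3%, limit read from the data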;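 further: 0% = Tm of DMSO wells and 100% = Tm with sodium orthovanadate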
# Numbers without * were called inactive; . = not tested or not shown. This is a sample that favours compounds with a hit; in the whole collection about 2.3% have one here.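 How the source made its calls, unless noted: active means inhibition of at least 30% at 20 µM; inactive means the rest.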
SMILES,LMPTP inh,DNMT1 inh,Scp1 inh,SUMO1-SIM PPI,STEP inh,Rpn11 block,Scp-1 conf,Scp-1 MG ctr,Scp-1 Tm shift
O=C1NC(=S)NC(=O)C1=Cc1ccc(OCC(=O)N2CCCC2)cc1,-0.1,8.5,51.2*,11.4,1.3,-1.8,51.3*,-10.4,-13.2
CN1CCN(c2ccc(/C=C3\C(=O)NC(=S)N(c4cccc(Br)c4)C3=O)o2)CC1,7.2,-5.4,-7.1,-117.0,-12.8,.,.,.,.
C[N+]1(C)C2CCC1CC(OC(=O)c1c[nH]c3ccccc13)C2 (stereo not given),0.6,2.1,54.4*,2.3,2.7,-2.0,-6.2,-16.1,.
CSCCC(c1nnnn1C1CCCCC1)N1CCC2(CC1)C(=O)NCN2c1ccccc1 (stereo not given),0.0,-5.3,.,5.8,0.3,-2.1,.,.,.
COC(=O)C1=C(c2ccc(OCc3ccccc3)cc2)C[C@@H]2CC[C@H]1N2C(=O)NCc1ccc([N+](=O)[O-])cc1,9.3,-15.0,68.4*,4.8,5.6,14.9,-32.2,-28.0,.
COc1cccc(CC(=O)N(C)C2CCCN(Cc3ccccc3F)C2)c1 (stereo not given),-2.5,-1.6,-6.0,2.4,1.9,-2.2,.,.,.
Cc1ccc2c(C)c3ccc4ccccc4c3c[n+]2c1,7.7,-39.3,4.0,-14.5,-1.3,1.3,.,.,.
C=CCN1C[C@@H](C)N(C(c2ccc(C(=O)N(CC)CC)cc2)c2cccc(OC)c2)C[C@@H]1C (stereo not given in full),-0.5,49.5,-3.5,-4.4,-1.5,-4.4,.,.,.
CC(=O)Nc1ccc(S(=O)(=O)N2Cc3ccccc3-n3nncc3C2)cc1,-1.6,-5.1,.,-1.9,2.0,-1.7,.,.,.
CC[N+](C)(CC)CCCOC(=O)C(O)(c1ccccc1)C1CCCCC1 (stereo not given),-1.8,6.2,101.6*,2.8,-2.0,-1.9,78.6*,-19.4,-4.6
CCOc1ccc(N=C2SCCCN2C)cc1,-1.0,-0.3,103.4*,-0.6,1.1,3.7,86.2*,-12.6,-13.9
Cc1ccc(N2C(=O)NC(=O)/C(=C/c3ccc(-c4ccc(C(=O)O)c(Cl)c4)o3)C2=O)cc1,0.4,40.7,58.4*,14.3,4.3,2.8,54.7*,-18.0,-7.5
C[C@]12CCC3C(CC[C@H]4C[C@@H](O)CC[C@]34C)[C@H]1C=CC2=O (stereo not given in full),0.9,0.7,55.9*,1.4,-2.1,1.3,-18.1,-17.8,.
CC[N+]12CCC(CC1)C(=C(c1ccccc1)c1ccccc1)C2,-1.5,4.4,9.5,0.6,-1.5,-3.7,.,.,.
Nc1ccnn1C1CCNCC1,-6.2,-3.1,-8.0,0.3,-2.1,-6.9,.,.,.
COc1ccc(Cc2c(O)[nH]c(=S)[nH]c2=O)cc1,-1.5,-0.5,53.1*,3.5,-5.3,0.9,-3.5,-0.5,.
Cc1ccc2n1Cc1cnnn1-c1ccccc1-2,-0.8,-0.9,.,-1.0,-1.5,-0.8,.,.,.
COC(=O)C1=C(c2cccc(OCc3ccccc3)c2)C[C@@H]2CC[C@H]1N2C(=O)NCCc1ccc(F)cc1,8.7,-3.1,-14.2,2.2,2.6,16.3,.,.,.
COc1ccc(/C=C2\C(=O)NC(=S)N(C)C2=O)cc1C,-0.2,93.9*,100.2*,71.8*,95.0*,107.2*,69.5*,-16.4,-9.2
Brc1ccc2[nH]cc(C=NN3CCCCCC3)c2c1,-0.5,-3.6,-7.6,-1.9,-2.6,-5.1,.,.,.
CN1CC(C#N)C2(O)c3ccccc3CCC2C1 (stereo not given),-3.5,1.6,0.4,4.0,-0.9,1.0,.,.,.
CC(C)CCNC(=O)c1c(N)n(Cc2ccc3c(c2)OCO3)c2nc3ccccc3nc12,6.9,-24.4,0.2,4.3,-0.9,7.6,.,.,.
NC(=O)c1ccc(N=Cc2c(O)n(Cc3ccco3)c(=O)[nH]c2=O)cc1,34.1,61.5*,87.1*,98.9*,31.8,20.2,67.0*,-11.4,-10.1
Cc1cc(/C=C2\C(=O)NC(=O)N(Cc3ccccc3Cl)C2=O)c(C)n1-c1ccc(C(=O)O)cc1,7.0,70.9*,66.2*,20.5,2.5,.,66.6*,-10.4,-0.9
CC(C)N1C(=O)CC2(CC[N+](C)(CCOC(=O)C(O)(c3ccccc3)c3ccccc3)CC2)C1=O (stereo not given),-0.6,1.8,69.9*,0.6,-2.1,1.4,101.5*,-4.6,-19.1
SMILES,LMPTP inh,DNMT1 inh,Scp1 inh,SUMO1-SIM PPI,STEP inh,Rpn11 block,Scp-1 conf,Scp-1 MG ctr,Scp-1 Tm shift
C[N+]12CCC(CC1)C(=C(c1ccccc1)c1ccccc1)C2,-0.4,4.8,93.9*,-3.1,-2.6,-3.5,78.3*,-19.9,-16.6
Cc1ccccc1-n1c(C)cc(/C=C2/C(=O)NC(=O)N(Cc3ccco3)C2=O)c1C,1.9,29.6,-2.8,1.1,2.6,13.6,.,.,.
COC12c3ccccc3-c3ccccc3C1C(C(=O)O)C2C(=O)O (stereo not given),1.4,-0.7,.,5.6,-2.8,12.5,.,.,.
CNC(=O)OCc1n(C)cc[n+]1C,-3.6,0.7,55.0*,3.7,-2.8,-2.2,11.2,-1.0,.
CCc1sc(C(=O)N2CCC3(CC2)OCCO3)cc1Br,-1.3,1.3,54.3*,-1.6,-0.4,-8.8,-6.8,-5.4,.
O=C(NN=Cc1ccc(N(CCCl)CCCl)cc1)c1cccc([N+](=O)[O-])c1,32.7,22.9,93.3*,13.0,1.6,-13.9,71.7*,-11.2,2.6
CC/C(CC(c1ccccc1)c1c(O)c2ccccc2oc1=O)=N\NC(N)=S (stereo not given),-0.1,8.6,56.0*,-0.7,3.1,-33.8,45.6*,0.6,2.1
CN1C(=O)C(=Cc2coc3ccccc3c2=O)C(=O)N(C)C1=O,-0.5,-1.5,-7.8,2.8,0.4,14.5,.,.,.
Cc1ccc2c(C)cccc2c1,0.5,-0.3,2.7,3.3,0.3,2.3,.,.,.
Cc1cc(/C=C2\C(=O)NC(=O)N(c3cccc(F)c3)C2=O)c(C)n1-c1ccc(C(=O)O)c(Cl)c1,1.0,59.9*,50.9*,1.2,19.3,-3.9,57.7*,3.1,0.3
